High-throughput results (PubChem)
MPTP block: inhibitors of mitochondrial permeability transition pore; 360,000 tested, 1.4% active; AID 602449; isolated mouse mitochondria, Ca2+ swelling absorbance, 30 min; inhibition, % at 10 µM;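 active means inhibition of 50% or more, scaled per plate between neutral and stimulator controls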;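 further: 0% = DMSO wells given calcium and 100% = 1 mM EGTA wells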
GRIN3A LBD mod: NR3A (human) ligand-binding domain modulation. Tm shift relative to glycine control, % at 25 µM. 340,000 tested, 2.5% active. NR3A LBD differential scanning fluorimetry, Tm shift; 0% = protein alone, 100% = glycine-bound protein;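 active means melting temperature shift of at least 10% of the positive control shift, at one fixed dose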
ADAM10 inh: inhibits human ADAM10; O14672; 370,000 tested, 0.62% active; AID 720582; recombinant ADAM10, EDANS/DABCYL FRET peptide cleavage, 3 h; inhibition, % at 7 µM;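 active means inhibition above a per-campaign cutoff equal to the mean of compounds falling between control-based bounds plus 3 SD, cut at about 20% in these data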;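 further: 0% = DMSO wells while the 100% control is not disclosed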
SKN-1 block: C. elegans SKN-1 inhibition; C. elegans VP596 Pgst-4::GFP/RFP ratio, acrylamide-induced, 24 h; inhibition, % at 21.8 µM; 360,000 tested, 0.49% active; AID 624304;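 active means interference check ratio from 0.5 to 1.5 plus GFP to RFP signal ratio inhibition reaching or exceeding a fixed threshold, cut at about 30% in these data, passing the limit was not always enough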
MT1-MMP act inh: MT1-MMP (human) activation inhibition | HT1080 RFP-PRO-GFP cells, GFP/RFP ratio fluorescence, overnight; percent of plate control window, DMSO zero | GFP/RFP ratio change, % at 20 µM | 360,000 tested, 0.061% active | P50281;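 active means GFP/RFP ratio change of at least 30% with cell ATP level not reduced by more than half and red fluorescence within 50% of control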
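Assay system: RFP-PRO-GFP reporter HT1080 cells; read-out basis: GFP/RFP fluorescence ratio; benchmarks: DMSO wells and RFP-L50D-GFP cells; doses: 20 µM single dose, 1% DMSO; schedule: overnight cell settling, then overnight compound exposure, 37 °C, 5% CO2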
ADAM17 inh: inhibits human ADAM17; AID 720648; 370,000 tested, 0.83% active; P78536; recombinant ADAM17, EDANS/DABCYL FRET peptide cleavage; inhibition, % at 6.95 µM;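 active means inhibition above the mean of compounds lying between control limits plus 3 SD, set per campaign, cut at about 8.5% in these data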;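 further: 0% = DMSO-only wells as the low control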
Target sequence (P78536 215-824 limits assumed): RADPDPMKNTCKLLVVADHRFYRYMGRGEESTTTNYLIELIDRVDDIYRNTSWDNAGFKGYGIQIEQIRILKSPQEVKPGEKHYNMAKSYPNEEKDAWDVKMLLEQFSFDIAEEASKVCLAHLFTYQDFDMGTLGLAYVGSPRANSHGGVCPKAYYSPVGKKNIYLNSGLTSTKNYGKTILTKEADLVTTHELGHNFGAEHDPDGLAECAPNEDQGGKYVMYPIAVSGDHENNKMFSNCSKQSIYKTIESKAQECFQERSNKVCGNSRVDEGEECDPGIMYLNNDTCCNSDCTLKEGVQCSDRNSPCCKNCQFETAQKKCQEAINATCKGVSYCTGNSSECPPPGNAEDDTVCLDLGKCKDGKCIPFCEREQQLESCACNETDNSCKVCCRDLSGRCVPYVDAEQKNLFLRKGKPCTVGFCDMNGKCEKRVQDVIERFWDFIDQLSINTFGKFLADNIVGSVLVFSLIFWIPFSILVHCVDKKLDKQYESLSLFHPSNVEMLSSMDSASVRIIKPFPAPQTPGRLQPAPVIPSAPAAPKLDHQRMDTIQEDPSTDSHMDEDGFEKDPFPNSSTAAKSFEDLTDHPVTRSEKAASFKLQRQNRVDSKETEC
* hit, by the source's call; i = inactive; nt = no result given. Hits are enriched below; roughly 4.7% of the tested compounds scored in any of these assays.

SMILES | MPTP block | GRIN3A LBD mod | ADAM10 inh | SKN-1 block | MT1-MMP act inh | ADAM17 inh
c1cc(CNc2ccc3c(c2)OCO3)ccn1 | -1.5 | -0.7 | -43.0 | 36.9* | -10.7 | -19.0
CCOc1ccc(NC(=S)NCc2nc3ccccc3[nH]2)cc1 | 0.0 | -3.1 | -0.8 | 1.8 | 2.2 | -6.3
CN(C(=O)c1cccc(NC(=O)Cc2ccc(NC(=O)C3CCCN(S(=O)(=O)c4cccc([N+](=O)[O-])c4)C3)cc2)c1)C1CCCC1 (centres undefined) | 1.1 | 10.0* | 17.9 | 5.6 | -3.0 | 4.8
CCN(CC)C(=O)Cn1cc(S(=O)(=O)CC(=O)NCCc2ccccc2)c2ccccc21 | -3.0 | 14.8* | -6.3 | 5.1 | 0.5 | -2.5
Cc1ccccc1C(=O)O/N=C(\N)c1ccc([N+](=O)[O-])cc1 | 0.0 | 1.7 | 5.0 | 8.4 | 3.7 | -1.2
COc1cc(/C=C(\C#N)c2nc3ccc(C)cc3[nH]2)cc([N+](=O)[O-])c1O | 2.7 | 3.3 | -15.8 | 0.6 | 24.3 | -6.5
CCOc1ccc(-n2nnc3c(=O)n(C/C=C/c4ccccc4)cnc32)cc1 | 0.6 | 2.7 | 0.0 | -3.0 | 2.4 | -0.5
CCCCN(CCCC)C(=O)C1CC=CCC1C(=O)O (centres undefined) | 1.6 | 0.8 | -5.3 | 1.8 | -3.2 | -3.1
CCCCc1c(C)c2ccc(OCC(C)=O)cc2oc1=O | 1.2 | -7.5 | -353.5 | 2.9 | 4.5 | -161.9
O=C1NC(c2ccc(Cl)cc2)Nc2ccccc21 (centres undefined) | -1.5 | 0.7 | -81.4 | 3.6 | -1.6 | -26.6
CC1(C)CC(=O)C2=C(C1)NC1=C(C(=O)c3ccccc31)C2c1ccccc1 (centres undefined) | 34.0 | -7.4 | 9.7 | 7.7 | 4.6 | 0.7
Cc1cc(C(=O)N/N=C/c2ccc3ccccc3c2)n[nH]1 | -0.9 | -5.1 | -16.8 | -11.2 | nt | -4.5
C=C(C)C(O)CC/C(C)=C/Cc1c(O)ccc(C(=O)/C=C/c2ccc(O)cc2)c1O (centres undefined) | 2.9 | 14.8* | 10.2 | -3.8 | -6.7 | 4.8
CCC(C)[C@@H](CN(N=O)[C@@H](Cc1ccccc1)CN(C)N=O)N(CCc1ccccc1)N=O (some centres undefined) | -1.9 | 4.4 | nt | 2.4 | -5.3 | nt
CC1(C)CC(=O)C2=C(C1)N(N1CCOCC1)C(N)=C(C#N)C2c1cccs1 (centres undefined) | -0.1 | -2.7 | -12.3 | 8.8 | -1.5 | 1.2
Cc1cccc(C2=NN(c3ccc(Br)cc3)[C@@H](C(=O)N3CCOC3=O)[C@@H]2C)c1 | 0.6 | 11.9* | -282.7 | 21.9 | 0.1 | -84.3
Cc1nnc(SCC(=O)Nc2sc3c(c2C(=O)c2ccccc2)CCCC3)s1 | 0.1 | 10.4* | -128.1 | 12.6 | -1.2 | -42.4
Nc1ccccc1C(=O)NCc1ccc(F)cc1 | -2.5 | 0.2 | -397.4 | -9.5 | 1.9 | -148.1
O=C(Nc1nc2ccccc2s1)c1ccc(Cl)s1 | 2.2 | 20.9* | -0.7 | 12.6 | -9.1 | -0.7
COc1ccc(Cn2cnc3sccc3c2=O)cc1 | -2.0 | 2.6 | 0.7 | 2.9 | 1.4 | -1.1
Nc1nonc1-n1nnc(C(=O)N/N=C/c2cccc(Cl)c2)c1CSc1ccc(Cl)cc1 | 2.5 | 33.2* | -12.0 | 1.7 | 6.6 | -5.5
COc1cccc(C(=O)Nc2nc3ccccc3s2)c1 | 0.5 | 3.4 | 3.6 | 21.5 | -0.3 | -2.6
COc1cc(OC)c2cc(C(=O)N/N=C/c3ccccc3O)[nH]c2c1 | 2.9 | 36.6* | -39.0 | 12.6 | -1.6 | -22.5
Cc1cccc(NC(=S)NCC2CCCO2)c1 (centres undefined) | -0.4 | -0.4 | -4.5 | 1.6 | 2.1 | -6.0
FC(F)(F)c1ccccc1Cc1c(-c2cccc(Br)c2)nc2c3ccccc3ccn12 | 2.2 | nt | -12.2 | 27.1 | 16.4 | -3.7
SMILES | MPTP block | GRIN3A LBD mod | ADAM10 inh | SKN-1 block | MT1-MMP act inh | ADAM17 inh
COc1ccc(OC)c(CNn2c(-c3cccc(C)c3)nc3ccccc3c2=O)c1 | -1.7 | -1.5 | -1.3 | 8.2 | -6.0 | -4.6
O=C(Nc1ccc2ccccc2c1)c1cccc([N+](=O)[O-])c1 | 1.1 | 30.3* | 3.0 | 19.7 | -3.2 | 2.3
Cc1cc(NC(=O)c2oc3ccccc3c2C)ccc1-n1cnnn1 | 0.4 | 23.3* | 8.7 | 3.2 | 5.8 | 2.5
CCOC(=O)c1sc(=S)n(-c2ccccc2)c1C | 2.2 | -3.7 | 4.8 | 17.2 | -1.1 | -1.9
OCCN(CCO)c1ccc(C(c2ccccc2Cl)c2ccc(N(CCO)CCO)cc2Cl)c(Cl)c1 | -4.1 | -12.4 | nt | 36.4* | 5.4 | nt
CC(=NO)C1CCC2C3CCC4=CC(=NO)CCC4(C)C3C(=O)CC12C (centres undefined) | -0.5 | 17.7* | 6.6 | -18.7 | 1.9 | 1.3
O=C(NNC(=S)NC(=O)c1ccccc1)c1cccc([N+](=O)[O-])c1 | 1.3 | -3.1 | 6.7 | 22.1 | 3.5 | -3.0
NS(=O)(=O)c1ccc(Nc2nc(-c3cccc([N+](=O)[O-])c3)cs2)cc1 | 1.1 | 16.5* | 9.3 | 1.9 | 2.9 | 3.4
Cc1onc(-c2c(F)cccc2Cl)c1C(=O)OCC(=O)c1c[nH]c2ccccc12 | 12.8 | 12.6* | 15.8 | 7.8 | -4.7 | 6.3
COc1ccc(-c2cccc(-c3cc(=O)oc4cc(OC)cc(OC)c34)c2)cc1 | -2.0 | 15.4* | 1.6 | 13.2 | 9.4 | 4.0
COc1ccc(/C=C2/CCc3ccccc3C2=O)cc1OC | 3.0 | 10.1* | -1.5 | 8.5 | -3.4 | -0.5
O=C(Oc1ccccc1)N1CCN(c2ccc(F)cc2)CC1 | 0.7 | 0.4 | -4.4 | 42.5* | 4.3 | 0.7
Oc1ccc(N=Nc2n[nH]c(-c3ccccc3)n2)cc1 | 0.3 | 10.2* | 9.5 | 2.0 | 3.8 | -1.4
O=C(COc1cc2oc(=O)cc(-c3ccccc3)c2cc1Cl)NC(Cc1c[nH]c2ccc(O)cc12)C(=O)O (centres undefined) | 1.1 | -1.8 | -15.9 | -3.2 | -1.7 | 1.9
CC(c1nc2ccccc2[nH]1)n1c(=O)c(-c2cccs2)nc2ccccc21 (centres undefined) | 4.2 | nt | -378.0 | 6.4 | -1.6 | -122.7
COc1ccc(P(=O)(COc2ccc([N+](=O)[O-])cc2)c2ccc(OC)cc2)cc1 | 1.7 | -3.1 | 0.9 | 8.6 | 3.8 | 0.4
CC(=O)NS(=O)(=O)c1ccc(NC(=O)c2cccc(S(=O)(=O)N3CCc4ccccc43)c2)cc1 | -2.0 | -5.2 | 2.1 | -0.6 | 3.8 | 0.7
COc1cc(NC(=S)NC(C)=O)ccc1NC(=O)C(C)C | -1.2 | 11.2* | -4.1 | -1.6 | -0.5 | -2.0
CC(=O)Nc1ccc2nc(NC(=O)c3cccs3)sc2c1 | 1.7 | 6.6 | -8.3 | 3.6 | 2.4 | -3.2
Cc1nc2c(C)cccc2cc1C(=O)N/N=C/c1cccnc1 | 0.6 | 14.4* | -3.3 | 4.9 | -6.1 | -2.7
CCOc1ccccc1OCc1nn2c(COc3ccccc3)nnc2s1 | -1.8 | 14.2* | -4.2 | 2.7 | 1.6 | -2.0
